Calls of active or inactive are those of the source. No cut-off for these calls is given here.

From ChEMBL document CHEMBL4219029, “Impact of Target Warhead and Linkage Vector on Inducing Protein Degradation: Comparison of Bromodomain and Extra-Terminal (BET) Degraders Derived from Triazolodiazepine (JQ1) and Tetrahydroquinoline (I-BET726) BET Inhibitor Scaffolds” (J Med Chem, 2018) come the findings set out here.

One test deals with HL-60. Briefly: Antiproliferative activity against human HL60 cells after 48 hrs by CellTiter-Glo luminescent cell viability assay. In kind it is functional, cell-based. As to conditions: HL-60, 48 h. Put shortly:
(§1)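 Cells in RPMI with 10% FBS, L-glutamine, penicillin and streptomycin at 37 °C, 5% CO2. Seeded at 3 × 10^5 per mL and exposed to a range of compound concentrations or 0.05% DMSO for 48 h. Viability read by CellTiter-Glo luminescence. EC50 from curve fitting; errors reflect fit quality.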

In another test the test system is MV4-11. Briefly: Antiproliferative activity against human MV4-11 cells after 48 hrs by CellTiter-Glo luminescent cell viability assay. In kind it is functional, cell-based. As to conditions: MV4-11, 48 h. The procedure, abridged: as §1
Background: Cellular ATP, detected with luciferase, serves as a proxy for viable cell number.

Test [1] addresses von Hippel-Lindau disease tumor suppressor/Bromodomain-containing protein 4/Elongin-B/Elongin-C (Homo sapiens, UniProt O60885+P40337+Q15369+Q15370). As to the kind of experiment: Induction of interaction of N-terminal His6-tagged recombinant human VHL (54 to 213 residues)/elongin C (17 to 112 residues)/elongin B (1 to 104 residues) co-expressed in Escherichia coli BL21 (DE3) with recombinant human Brd4 BD2 assessed as VCB/BRD4/compound ternary complex formation by isothermal titration calorimetry-based assay. On the technique in general: ITC needs no label: the signal is the heat of the interaction.

Test [2] deals with T1, von Hippel-Lindau disease tumor suppressor/Bromodomain-containing protein 4 (Homo sapiens, UniProt O60885+P40337). Briefly: Proteolysis targeting chimera activity in human HeLa cells assessed as induction of VCB-mediated delivery of BRD4 short isoform for protein degradation by proteasome by measuring drug level causing 50% cellular protein depletion incubated for 24 hrs by Western blotting method. In kind it is cell-based.

Test [3] concerns the target Bromodomain-containing protein 4 (Homo sapiens, UniProt O60885). Briefly: Binding affinity to N-terminal His6-tagged recombinant human Brd4 BD2 expressed in Escherichia coli BL21 (DE3) assessed as compound binary complex formation by isothermal titration calorimetry-based assay. Put shortly: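 ITC at 25 °C, stirred, in 20 mM Bis-Tris propane, 150 mM NaCl, 1 mM TCEP, pH 7.4, with 0.2% or 3% DMSO depending on scaffold. Bromodomain titrated into PROTAC (20 μM in cell, halved for poorly soluble compounds) over 19 injections. Single-binding-site fit gave n, Kd and ΔH.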

For test [4], the target named is T1, von Hippel-Lindau disease tumor suppressor/Bromodomain-containing protein 4. As to the kind of experiment: Proteolysis targeting chimera activity in human HeLa cells assessed as induction of VCB-mediated delivery of BRD4 short isoform for protein degradation by proteasome at 1 to 10 uM incubated for 24 hrs by Western blotting method. It is filed as cell-based. The procedure, abridged:
(§2)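 HeLa cells seeded at 3 × 10^5 per well and treated the next day for 24 h. Lysed in RIPA buffer with protease inhibitors, Benzonase and 0.5 mM MgCl2, then immunoblotted. Bands normalized to β-actin and quantified against DMSO control. Dmax is the largest depletion across concentrations. Two biological replicates.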

Test [5] addresses Von Hippel-Lindau disease tumor suppressor/Elongin B/Elongin C (Homo sapiens, UniProt P40337). Briefly: Binding affinity to N-terminal His6-tagged recombinant human VHL (54 to 213 residues)/elongin C (17 to 112 residues)/elongin B (1 to 104 residues) expressed in Escherichia coli BL21 (DE3) assessed as compound binary complex formation by isothermal titration calorimetry-based assay.

Test [6] deals with T2, von Hippel-Lindau disease tumor suppressor/Bromodomain-containing protein 2/Elongin-B/Elongin-C (Homo sapiens) (UniProt P25440+P40337+Q15370+Q15369). As to the kind of experiment: Proteolysis targeting chimera activity in human HeLa cells assessed as induction of VCB-mediated delivery of BRD2 for protein degradation by proteasome at 1 to 10 uM incubated for 24 hrs by Western blotting method. In kind it is cell-based. The procedure, abridged:
as §2
A general note: A western blot detects proteins with antibodies after separation by electrophoresis.

For test [7], the target named is T3, von Hippel-Lindau disease tumor suppressor/Bromodomain-containing protein 3/Elongin-B/Elongin-C (Homo sapiens, UniProt Q15059+P40337+Q15370+Q15369). As to the kind of experiment: Proteolysis targeting chimera activity in human HeLa cells assessed as induction of VCB-mediated delivery of BRD3 for protein degradation by proteasome by measuring drug level causing 50% cellular protein depletion incubated for 24 hrs by Western blotting method. It is filed as cell-based.

The target of test [8] is T1, von Hippel-Lindau disease tumor suppressor/Bromodomain-containing protein 4. As to the kind of experiment: Proteolysis targeting chimera activity in human HeLa cells assessed as induction of VCB-mediated delivery of BRD4 long isoform for protein degradation by proteasome at 1 to 10 uM incubated for 6 hrs by Western blotting method. In kind it is cell-based. Put shortly: (§3)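 HeLa cells seeded at 3 × 10^5 per well and treated the next day for 6 h. RIPA lysates (protease inhibitors, Benzonase, 0.5 mM MgCl2) immunoblotted. Band intensities normalized to β-actin and expressed relative to DMSO vehicle.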

For test [9] the target is unchanged. Briefly: Proteolysis targeting chimera activity in human HeLa cells assessed as induction of VCB-mediated delivery of BRD4 long isoform for protein degradation by proteasome at 1 to 10 uM incubated for 24 hrs by Western blotting method. It is filed as cell-based. Put shortly:
as §2

For test [10], the target named is T3, von Hippel-Lindau disease tumor suppressor/Bromodomain-containing protein 3/Elongin-B/Elongin-C. Briefly: Proteolysis targeting chimera activity in human HeLa cells assessed as induction of VCB-mediated delivery of BRD3 for protein degradation by proteasome at 1 to 10 uM incubated for 24 hrs by Western blotting method. In kind it is cell-based. The procedure, abridged:
as §2

Test [11] shares this target. Briefly: Proteolysis targeting chimera activity in human HeLa cells assessed as induction of VCB-mediated delivery of BRD3 for protein degradation by proteasome at 1 to 10 uM incubated for 6 hrs by Western blotting method. It is filed as cell-based. The procedure, abridged: as §3
In test [12] the target is T2, von Hippel-Lindau disease tumor suppressor/Bromodomain-containing protein 2/Elongin-B/Elongin-C (Homo sapiens). Briefly: Proteolysis targeting chimera activity in human HeLa cells assessed as induction of VCB-mediated delivery of BRD2 for protein degradation by proteasome at 1 to 10 uM incubated for 6 hrs by Western blotting method. In kind it is cell-based. The procedure, abridged: as §3

The target of test [13] is T1, von Hippel-Lindau disease tumor suppressor/Bromodomain-containing protein 4. Briefly: Proteolysis targeting chimera activity in human HeLa cells assessed as induction of VCB-mediated delivery of BRD4 short isoform for protein degradation by proteasome at 1 to 10 uM incubated for 6 hrs by Western blotting method. It is filed as cell-based. The procedure, abridged:
as §3

For test [14] the target is unchanged. As to the kind of experiment: Proteolysis targeting chimera activity in human HeLa cells assessed as induction of VCB-mediated delivery of BRD4 long isoform for protein degradation by proteasome by measuring drug level causing 50% cellular protein depletion incubated for 24 hrs by Western blotting method. In kind it is cell-based.
Test [15] concerns the target von Hippel-Lindau disease tumor suppressor/Bromodomain-containing protein 2/Elongin-B/Elongin-C (Homo sapiens, UniProt P25440+P40337+Q15369+Q15370). As to the kind of experiment: Induction of interaction of N-terminal His6-tagged recombinant human VHL (54 to 213 residues)/elongin C (17 to 112 residues)/elongin B (1 to 104 residues) co-expressed in Escherichia coli BL21 (DE3) with recombinant human Brd2 BD1 assessed as VCB/BRD2/compound ternary complex formation by isothermal titration calorimetry-based assay.

In the test on HL-60, `Cc1ncsc1-c1ccc(CNC(=O)[C@@H]2C[C@@H](O)CN2C(=O)[C@@H](NC(=O)COCCOCCOCCNC(=O)C[C@@H]2N=C(c3ccc(Cl)cc3)c3c(sc(C)c3C)-n3c(C)nnc32)C(C)(C)C)cc1` gave an EC50 of 219 nM and an Emax of 92%. For the same compound, the midpoint of the response in the test with MV4-11, the EC50, lay at 26.9 nM.

On to `Cc1sc2c(c1C)C(c1ccc(Cl)cc1)=N[C@@H](CC(=O)Nc1ccc(OCCOCCOCCOCCNc3cccc4c3C(=O)N(C3CCC(=O)NC3=O)C4=O)cc1)c1nnc(C)n1-2` (stereo not given in full), for which the Emax with HL-60 was determined as 88%.

As to `CC(=O)N1c2ccc(-c3ccc(C(=O)NCCOCCOCCOCCOCC(=O)N[C@H](C(=O)N4C[C@H](O)C[C@H]4C(=O)NCc4ccc(-c5scnc5C)cc4)C(C)(C)C)cc3)cc2[C@H](Nc2ccc(Cl)cc2)C[C@@H]1C`, the Kd in test [1] was 183 nM; in test [3] it was 8 nM; in test [5] it was 109 nM; in test [15] it was 330 nM. The Activity entry in [2], in test [7] and in test [14] was “Dose-dependent effect” in each case. The pDC50 in [2] amounted to 8.1; in test [7], 7.7; in test [14], 7.5. In addition, the EC50 in the test with HL-60 was 427 nM; with MV4-11 it was 83.2 nM. In addition, the Emax in the test with HL-60 came out at 98.3%; with MV4-11, 96.4%. The outcome in test [4], in test [6], in test [8], in test [9], in [10] and in test [11] was inactive. The result in test [12] and in [13] was inactive.

For the compound `Cc1ncsc1-c1ccc(CNC(=O)[C@@H]2C[C@@H](O)CN2C(=O)[C@@H](NC(=O)COCCOCCNC(=O)C[C@@H]2N=C(c3ccc(Cl)cc3)c3c(sc(C)c3C)-n3c(C)nnc32)C(C)(C)C)cc1`, the Kd in [1] stood at 26 nM; in [3], 17 nM. For the same compound, the figures for the EC50 with HL-60 and with MV4-11 were 1450 nM and 178 nM, respectively. The Emax in the test with HL-60 and in the test on MV4-11 was 91.4% throughout.

For `CC(=O)N1c2ccc(-c3ccc(C(=O)O)cc3)cc2[C@H](Nc2ccc(Cl)cc2)C[C@@H]1C`, the Emax was found to be 82.4% in the test with HL-60 and 73.3% in the test on MV4-11.

Consider `Cc1ncsc1-c1ccc(CNC(=O)[C@@H]2C[C@@H](O)CN2C(=O)[C@@H](NC(=O)COCCOCCOCCOCCNC(=O)C[C@@H]2N=C(c3ccc(Cl)cc3)c3c(sc(C)c3C)-n3c(C)nnc32)C(C)(C)C)cc1`, for which the Kd in test [1] was found to be 15 nM; in test [3], 27 nM. Moreover, in test [2], the pDC50 is 8.4. The midpoint of the response in the test with HL-60, the EC50, lay at 1260 nM. The Emax with HL-60 was 91.7%; in the test with MV4-11 it was 95.2%.

For `CC(=O)N1c2ccc(-c3ccc(C(=O)NCCOCCOCC(=O)N[C@H](C(=O)N4C[C@H](O)C[C@H]4C(=O)NCc4ccc(-c5scnc5C)cc4)C(C)(C)C)cc3)cc2[C@H](Nc2ccc(Cl)cc2)C[C@@H]1C`, the Kd in test [1] stood at 781 nM; in test [3] it was 3 nM; in [5] it was 116 nM. For the same compound, the figures for the pDC50 in test [2], in test [7] and in test [14] were 6.9, 6.8 and 6.7, respectively. Also, the EC50 in the test with HL-60 was 676 nM; in the test on MV4-11 it was 575 nM. The figures for the Emax in the test on HL-60 and with MV4-11 were 96.6% and 88.1%, respectively.

What is called EC50 is the concentration at which the effect is half-maximal. The low end stands for greater potency, the high end for weaker potency. Usually Kd stands for the concentration at which binding is half-saturated.
